Holding throughout (assay): MTT assay, cytotoxicity/growth inhibition
In general terms: Tetrazolium assays rely on reduction of a dye to a coloured formazan, in cell work by metabolically active cells.

For assay [1], the system named is HCT-116 (colon carcinoma). It is filed as cell-based. Particulars: Homo sapiens; for inhibition at 20 µM: HCT-116, 48 h, read-out: Cytotoxic Activity (% Growth Inhibition). The essentials:
(§1)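 Cells were grown in RPMI (A549, HCT-116, PC-3) or DMEM (MCF-7) with 10% FBS at 37 °C and 5% CO2. Seeding per well was […] and PC-3 8 × 10^4 cells. […] MTT 250 μg/mL, 4 h; DMSO; A570; triplicate; mean ± SE.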

Assay [2] concerns A549 (lung carcinoma). In kind it is cell-based, human. Particulars: Homo sapiens; for inhibition at 20 µM: A549, 48 h, read-out: Cytotoxic Activity (% Growth Inhibition), A549, 20 μM concentration, MTT, 48 h. A digest of the protocol: as §1
Assay [3] relates to MCF-7 (breast carcinoma). It is filed as cell-based. The conditions noted are these: Homo sapiens; for inhibition at 20 µM: MCF7, 48 h, read-out: Cytotoxic Activity (% Growth Inhibition). The essentials:
as §1

The test system of assay [4] is PC-3 (prostate carcinoma). It is filed as cell-based. Particulars: Homo sapiens; for inhibition at 20 µM: 48 h, read-out: Cytotoxic Activity (% Growth Inhibition). A digest of the protocol:
as §1

Data on six compounds can be found in article PMC9933479 (ACS Omega, 2023).

The structures appear in SMILES notation.

On to `CCCCCCCCCC(=O)OCC1=CCC2[C@](C)(CO)[C@H](O)CC[C@@]2(C)[C@@H]1/C=C/C1=CCOC1=O` (stereo partly drawn) [Compound 9x, ((1S,5R,6R,8aR)-6-Hydroxy-5-(hydroxymethyl)-5,8a-dimethyl-1-((E)-2-(2-oxo-2,5-dihydrofuran-3-yl)vinyl)-1,4,4a,5,6,7,8,8a-octahydronaphthalen-2-yl)methyl Decanoate], for which the inhibition at 20 µM in assay [1] was 2.7 ± 0.51%; in assay [2], 23.2 ± 0.74%; in assay [3] it was 46 ± 0.84%; in assay [4], 24 ± 0.83%.
On the same counts, the results for `C[C@]1(CO)C2CC=C(COC(=O)c3cccc(F)c3)[C@@H](/C=C/C3=CCOC3=O)[C@]2(C)CC[C@H]1O` (stereo partly drawn) [Compound 9c, ((1S,5R,6R,8aR)-6-Hydroxy-5-(hydroxymethyl)-5,8a-dimethyl-1-((E)-2-(2-oxo-2,5-dihydrofuran-3-yl)vinyl)-1,4,4a,5,6,7,8,8a-octahydronaphthalen-2-yl)methyl 3-Fluorobenzoate] are 14.8 ± 0.17%, 42.92 ± 0.27%, 1.54 ± 0.03% and 0%.
Broadly, the IC50 is the midpoint of a concentration-inhibition curve. A lower IC50 goes with greater potency. As to `C[C@]1(CO)C2CC=C(COC(=O)c3ccccc3C(F)(F)F)[C@@H](/C=C/C3=CCOC3=O)[C@]2(C)CC[C@H]1O` (stereo partly drawn) [Compound 9n, ((1S,5R,6R,8aR)-6-Hydroxy-5-(hydroxymethyl)-5,8a-dimethyl-1-((E)-2-(2-oxo-2,5-dihydrofuran-3-yl)vinyl)-1,4,4a,5,6,7,8,8a-octahydronaphthalen-2-yl)methyl 2-(Trifluoromethyl)benzoate], the half-inhibitory concentration (IC50) in assay [1] (HCT-116) was above 20 µM; in assay [2] (A549) it was above 20 µM; in assay [3] (MCF7), above 20 µM; in assay [4], 5.7 µM. Besides, the inhibition at 20 µM in assay [1] was determined as 44.9 ± 0.78%; in assay [2], 5.6 ± 0.14%; in assay [3], 18 ± 0.58%; in assay [4] it was 72.2 ± 0.41%.
For `Cc1cccc(C(=O)OCC2=CCC3[C@](C)(CO)[C@H](O)CC[C@@]3(C)[C@@H]2/C=C/C2=CCOC2=O)c1` (stereo partly drawn) [Compound 9i, ((1S,5R,6R,8aR)-6-Hydroxy-5-(hydroxymethyl)-5,8a-dimethyl-1-((E)-2-(2-oxo-2,5-dihydrofuran-3-yl)vinyl)-1,4,4a,5,6,7,8,8a-octahydronaphthalen-2-yl)methyl 3-Methylbenzoate], the inhibition at 20 µM came out at 0% in assay [1], 21.4 ± 0.42% in assay [2], 2.09 ± 0.07% in assay [3] and 0% in assay [4].
Regarding `C[C@@]12COC(c3ccccc3)O[C@@H]1CC[C@]1(C)C2CC=C(COC(=O)c2cccc(I)c2)[C@H]1/C=C/C1=CCOC1=O` (stereo partly drawn) [Compound 8f, ((4aR,6aR,7S,10bR)-6a,10b-Dimethyl-7-((E)-2-(2-oxo-2,5-dihydrofuran-3-yl)vinyl)-3-phenyl-4a,5,6,6a,7,10,10a,10b-octahydro-1H-naphtho[2,1-d][1,3]dioxin-8-yl)methyl 3-Iodobenzoate], the inhibition at 20 µM came to 33.25 ± 0.11% in assay [1], 30.98 ± 0.25% in assay [2], 0% in assay [3] and 0% in assay [4].
With `COc1cc(C(=O)OCC2=CCC3[C@]4(C)COC(c5ccccc5)O[C@@H]4CC[C@@]3(C)[C@@H]2/C=C/C2=CCOC2=O)cc(OC)c1OC` (stereo partly drawn) [Compound 8k, ((4aR,6aR,7S,10bR)-6a,10b-Dimethyl-7-((E)-2-(2-oxo-2,5-dihydrofuran-3-yl)vinyl)-3-phenyl-4a,5,6,6a,7,10,10a,10b-octahydro-1H-naphtho[2,1-d][1,3]dioxin-8-yl)methyl 3,4,5-Trimethoxybenzoate], the inhibition at 20 µM stood at 50 ± 0.62% in assay [1], 20.4 ± 0.73% in assay [2], 46 ± 0.77% in assay [3] and 5.6 ± 0.59% in assay [4].
